The source of these data is ChEMBL document CHEMBL3856286, “Halogenated naphthochalcones and structurally related naphthopyrazolines with antitumor activity” (Bioorg Med Chem Lett, 2016).

Series [1] addresses T1, Broad substrate specificity ATP-binding cassette transporter ABCG2 (Homo sapiens, UniProt Q9UNQ0).
T1 sequence (Q9UNQ0 whole entry): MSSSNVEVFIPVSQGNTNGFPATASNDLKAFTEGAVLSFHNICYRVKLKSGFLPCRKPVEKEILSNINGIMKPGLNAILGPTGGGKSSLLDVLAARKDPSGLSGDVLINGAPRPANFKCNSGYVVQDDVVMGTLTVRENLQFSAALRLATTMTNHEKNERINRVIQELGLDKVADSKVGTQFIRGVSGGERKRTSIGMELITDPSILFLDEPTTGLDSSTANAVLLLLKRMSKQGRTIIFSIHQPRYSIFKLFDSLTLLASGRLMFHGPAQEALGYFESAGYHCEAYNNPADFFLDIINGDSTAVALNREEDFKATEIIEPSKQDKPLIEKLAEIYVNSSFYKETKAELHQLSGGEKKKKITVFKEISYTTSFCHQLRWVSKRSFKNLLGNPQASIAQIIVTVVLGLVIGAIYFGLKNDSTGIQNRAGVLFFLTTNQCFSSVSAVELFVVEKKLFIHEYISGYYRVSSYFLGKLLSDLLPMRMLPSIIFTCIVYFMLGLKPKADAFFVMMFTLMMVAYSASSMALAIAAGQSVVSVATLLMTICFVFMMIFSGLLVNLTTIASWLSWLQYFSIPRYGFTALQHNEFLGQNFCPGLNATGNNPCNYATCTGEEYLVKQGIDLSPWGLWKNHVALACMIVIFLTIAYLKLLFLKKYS
As to the kind of experiment: Inhibition of BCRP in human MCF7/Topo cells assessed as mitoxantrone accumulation preincubated for 10 mins followed by mitoxantrone addition measured after 30 mins by fluorescence assay. The class given is cell-based. Put shortly:
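MCF-7/Topo breast cancer cells (BCRP-overexpressing) exposed to compounds at 0–100 µM, or fumitremorgin C 0.1–100 µM as reference inhibitor, for 30 min with mitoxantrone as fluorescent BCRP substrate. Mitoxantrone fluorescence taken as measure of inhibition; IC50 from dose–response curves; mean ± SD of three independent experiments.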

The test system of the next series is HT-29. As to the kind of experiment: (§1) Growth inhibition of human HT-29 cells after 72 hrs by MTT assay. The format is functional, cell-based. (In general: Tetrazolium assays rely on reduction of a dye to a coloured formazan, in cell work by metabolically active cells.)
Series [2] can be described thus: as §1. The format is functional, cell-based. To be noted: HT-29, 72 h.
The nature of series [3]: (§2) Growth inhibition of human HCT116 cells after 72 hrs by MTT assay. The class given is functional, cell-based. The settings on record: HCT-116, 72 h.
The subject of another series is HCT-116. The description is as §2. The class given is functional, cell-based.
For series [4], the system named is 518A2. As to the kind of experiment: Inhibition of tubulin polymerization in human 518A2 cells assessed as increase in detergent soluble tubulin heterodimers at 5 to 50 uM after 4 hrs by Western blot analysis. The class given is cell-based. The gist of the method:
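518A2 melanoma cells treated 4 h with a range of concentrations; detergent-insoluble (polymeric tubulin) lysate fraction separated by centrifugation, run on SDS–PAGE, immunoblotted for alpha-tubulin (55 kDa); densitometry from at least two independent experiments (mean ± SD).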

The species named for another series is Sus scrofa. As to the kind of experiment: Inhibition of pig brain tubulin polymerization at 5 uM measured every 20 sec for 2 hrs by turbidimetric method.
The next series concerns the target P-gp (ABCB1) (Homo sapiens, UniProt P08183). As to the kind of experiment: Potency index, ratio of verapamil IC50 to compound IC50 for P-gp in human KB-V1/Vbl cells. The class given is cell-based. To be noted: read-out: Ratio IC50.
Series [5] has as its target ATP-dependent translocase ABCB1 (Homo sapiens, UniProt P08183). As to the kind of experiment: Inhibition of P-gp in human KB-V1/Vbl cells assessed as calcein-AM accumulation preincubated for 15 mins followed by calcein-AM addition measured after 15 mins by fluorescence assay. The class given is cell-based.
The test system of a further series is PANC-1. As to the kind of experiment: (§3) Growth inhibition of human PANC1 cells after 72 hrs by MTT assay. The format is functional, cell-based.
The nature of series [6]: as §3. The class given is functional, cell-based. The settings on record: PANC-1, 72 h.
Series [7] relates to 518A2. As to the kind of experiment: Binding affinity to tubulin in human 518A2 cells assessed as effect on F-actin cytoskeleton by measuring increase in stress fibres at 5 uM after 24 hrs by phalloidin 488/DAPI staining based fluorescence microscopic analysis. The format is cell-based. Put shortly:
(§4)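 518A2 melanoma cells treated 24 h at 10 µM or 5 µM; F-actin fluorescently stained and cytoskeletal organisation, including stress-fibre formation, compared with untreated controls by fluorescence microscopy.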

The nature of series [8]: (§5) Growth inhibition of human 518A2 cells after 72 hrs by MTT assay. The format is functional, cell-based. To be noted: 518A2, 72 h.
The subject of series [9] is 518A2. The series is described as §5. The class given is functional, cell-based.
Series [10] in a line: (§6) Growth inhibition of human MCF7/Topo cells after 72 hrs by MTT assay. The class given is functional, cell-based.
Another series concerns MCF7/Topo. The description is as §6. The class given is functional, cell-based.
A short description of series [11]: Cell cycle arrest in human HT-29 cells assessed as decrease in G1 phase at 15 uM after 24 hrs by propidium iodide staining based flow cytometry. The format is functional. Put shortly: (§7)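 HT-29 colon carcinoma cells treated 24 h with 15 µM compound or DMSO (control); propidium iodide staining, flow cytometry for cell-cycle phase distribution and sub-G1 fraction. Means ± SD of three independent experiments.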
In general terms: Flow cytometry measures light scatter and fluorescence of single cells or particles in a stream.

Series [12] is described as follows: Cell cycle arrest in human HT-29 cells assessed as accumulation in G2/M phase at 15 uM after 24 hrs by propidium iodide staining based flow cytometry. The format is functional. Put shortly: as §7
Series [13] in a line: (§8) Growth inhibition of human KB-V1/Vbl cells after 72 hrs by MTT assay. The class given is functional.
For another series, the system named is KB-V1/Vbl. The series is described as §8. The format is functional.
Series [14] relates to 518A2. As to the kind of experiment: Induction of apoptosis in human 518A2 cells assessed as DNA ladder formation at 50 uM after 24 hrs by ethidium bromide staining based agarose gel electrophoresis. The class given is functional, cell-based.
The test system of series [15] is 518A2. As to the kind of experiment: Induction of apoptosis in human 518A2 cells assessed as DNA fragmentation at 25 uM after 24 hrs by TUNEL based flow cytometry. The class given is functional, cell-based. Put shortly: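 518A2 melanoma cells treated 24 h; DNA fragmentation detected by TUNEL labelling and quantified by flow cytometry against untreated controls.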

The subject of series [16] is 518A2. As to the kind of experiment: Binding affinity to tubulin in human 518A2 cells assessed as effect on F-actin cytoskeleton by measuring increase in stress fibres at 10 uM after 24 hrs by phalloidin 488/DAPI staining based fluorescence microscopic analysis. The format is cell-based. Put shortly: as §4

Each structure is given as a SMILES string. Active and inactive are the calls of the source. No cut-off for these calls is given here.

ATP-dependent translocase ABCB1, sequence (P08183 whole entry): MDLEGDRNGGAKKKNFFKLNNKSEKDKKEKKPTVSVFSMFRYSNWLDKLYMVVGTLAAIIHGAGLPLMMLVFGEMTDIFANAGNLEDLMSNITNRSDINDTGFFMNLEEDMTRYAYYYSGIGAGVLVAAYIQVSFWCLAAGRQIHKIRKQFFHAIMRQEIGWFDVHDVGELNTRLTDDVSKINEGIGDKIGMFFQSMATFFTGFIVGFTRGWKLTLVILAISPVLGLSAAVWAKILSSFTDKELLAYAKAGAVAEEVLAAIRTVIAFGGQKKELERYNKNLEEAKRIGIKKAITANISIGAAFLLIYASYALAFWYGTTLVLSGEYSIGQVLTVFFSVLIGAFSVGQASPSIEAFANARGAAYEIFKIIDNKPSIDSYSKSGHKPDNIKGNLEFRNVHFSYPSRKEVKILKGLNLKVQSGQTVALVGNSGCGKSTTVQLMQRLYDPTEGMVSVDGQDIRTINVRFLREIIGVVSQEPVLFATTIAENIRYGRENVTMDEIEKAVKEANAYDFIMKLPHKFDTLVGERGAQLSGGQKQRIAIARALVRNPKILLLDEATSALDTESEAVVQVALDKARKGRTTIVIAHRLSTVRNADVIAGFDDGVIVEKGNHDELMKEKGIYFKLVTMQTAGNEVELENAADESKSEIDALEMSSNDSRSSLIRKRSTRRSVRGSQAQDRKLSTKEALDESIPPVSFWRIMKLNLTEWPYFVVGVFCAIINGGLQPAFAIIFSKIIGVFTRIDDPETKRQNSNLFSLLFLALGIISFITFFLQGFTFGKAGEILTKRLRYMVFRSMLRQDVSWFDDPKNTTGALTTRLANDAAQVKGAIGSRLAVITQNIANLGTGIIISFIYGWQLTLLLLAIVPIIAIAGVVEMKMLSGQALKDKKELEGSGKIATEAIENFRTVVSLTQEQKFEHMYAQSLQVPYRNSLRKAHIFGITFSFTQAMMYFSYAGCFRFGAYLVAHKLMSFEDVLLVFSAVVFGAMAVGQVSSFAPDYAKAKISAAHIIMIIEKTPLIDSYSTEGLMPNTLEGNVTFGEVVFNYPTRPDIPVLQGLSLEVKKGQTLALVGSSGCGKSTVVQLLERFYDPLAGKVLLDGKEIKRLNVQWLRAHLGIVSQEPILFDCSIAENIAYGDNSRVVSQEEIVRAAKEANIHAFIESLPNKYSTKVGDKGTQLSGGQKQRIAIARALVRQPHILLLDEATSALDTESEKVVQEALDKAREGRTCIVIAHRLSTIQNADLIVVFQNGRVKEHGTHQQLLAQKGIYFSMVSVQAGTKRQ
P-gp (ABCB1), sequence (P08183 whole entry): as above

Turning to `COc1ccc2c3c([nH]c2c1)[C@H](C=C(C)C)N1C(=O)[C@@H]2CCCN2C(=O)[C@@H]1C3` [FUMITREMORGIN], the IC50 in series [1] was determined as 0.96 µM.

On to `COc1cc(C2CC(c3ccc4ccccc4c3)=NN2C(C)=O)cc(Cl)c1OC` (configuration not stated), for which the 50% inhibitory concentration (IC50) in series [1] was 7.4 µM; in series [2] it was 3.5 µM; in series [3], 3.8 µM; in series [5], 12.1 µM; in [6], 3.1 µM; in series [8], 4.6 µM. Moreover, the values for the IC50 in series [10] and in series [13] were 2.1 µM and 4.7 µM, respectively. Besides, the “growth inhibition (GI)” value with HT-29, in the series on HCT-116, in the series on PANC-1, with 518A2 [9], with MCF7/Topo and in the series on KB-V1/Vbl was “Dose-dependent effect” each time. The inhibition result in the series on 518A2 [4] and in the series filed under Sus scrofa was “Active” in each case. On P-gp (ABCB1), the selectivity ratio lay within 4 to 5. Besides, the result (in the series with 518A2 [7]; in series [11]; in series [12]) was Active.

As to `COc1cc(C2CC(c3ccc4ccccc4c3)=NN2C(C)=O)cc(I)c1OC` (configuration not stated), the half-inhibitory concentration (IC50) in [1] was 7.1 µM; in series [2] it was 2.3 µM; in [3], 1.6 µM; in series [5] it was 16.3 µM; in [6], 1.1 µM; in [8], 3.8 µM. The half-maximal inhibitory concentration (IC50) in [10] amounted to 2.5 µM; in series [13] it was 1.9 µM. Besides, the “growth inhibition (GI)” value in the series on HT-29, in the series on HCT-116, in the series with PANC-1, in the series with 518A2 [9], in the series with MCF7/Topo and in the series on KB-V1/Vbl was “Dose-dependent effect” throughout. For the same compound, the inhibition result with 518A2 [4] and in the series listed under Sus scrofa was “Active” in each case. Also, the selectivity ratio at P-gp (ABCB1) fell in the range of 4 to 5. In addition, the result in [11] and in series [12] was Active.

Regarding `COc1cc(/C=C/C(=O)c2ccc3ccccc3c2)cc(OC)c1OC`, the IC50 in [1] is 2.4 µM; in series [2], 28.1 µM; in [3] it was 13.7 µM; in [5], 13 µM; in [6] it was 13.3 µM; in series [8], 22.9 µM. For the same compound, the IC50 was 5.6 µM in series [10] and 13.9 µM in series [13]. Further, the “growth inhibition (GI)” value in the series with HT-29, in the series with HCT-116, in the series on PANC-1, in the series on 518A2 [9], with MCF7/Topo and in the series with KB-V1/Vbl was “Dose-dependent effect” each time. Besides, the result (in the series on 518A2 [14]; with 518A2 [15]; with 518A2 [16]; in series [11]; in series [12]) was Active. Further, the selectivity ratio at P-gp (ABCB1) was 4 to 5.

Take `COc1cc(/C=C/C(=O)c2ccc3ccccc3c2)cc(Cl)c1OC`: the half-maximal inhibitory concentration (IC50) is 8.7 µM in series [1]; 23.9 µM in series [2]; 12.9 µM in series [3]; > 500 µM in series [5]; 10.3 µM in [6]; 16.4 µM in [8]. Besides, the half-maximal inhibitory concentration (IC50) in series [10] was 1.5 µM; in series [13] it was 13.1 µM. Moreover, the “growth inhibition (GI)” value in the series on HT-29, in the series with HCT-116, with PANC-1, in the series with 518A2 [9], with MCF7/Topo and in the series on KB-V1/Vbl was “Dose-dependent effect” in each case. The outcome (in the series with 518A2 [14]; in the series with 518A2 [15]; with 518A2 [16]; in series [11]; in series [12]) was Active. Besides, the inhibition entry in the series with 518A2 [4] and in the series listed under Sus scrofa was “Active” in each case.

On to `COc1cc(/C=C/C(=O)c2ccc3ccccc3c2)cc(I)c1OC`, for which the IC50 was 7.8 µM in series [1]; 13.3 µM in series [2]; 14.4 µM in series [3]; > 500 µM in series [5]; 10.4 µM in [6]; 18.1 µM in series [8]. The IC50 in series [10] was 1.3 µM; in series [13] it was 16.5 µM. The “growth inhibition (GI)” value in the series with HT-29, with HCT-116, in the series with PANC-1, in the series on 518A2 [9], with MCF7/Topo and in the series with KB-V1/Vbl was “Dose-dependent effect” throughout. The inhibition result in the series on 518A2 [4] and in the series listed under Sus scrofa was “Active” in each case. For the same compound, the result in series [11] and in series [12] was Active.

With `COc1cc(C2CC(c3ccc4ccccc4c3)=NN2C(C)=O)cc(Br)c1OC` (configuration not stated), the 50% inhibitory concentration (IC50) in series [1] is 8.9 µM; in [2], 2.5 µM; in series [3] it was 2.7 µM; in series [5] it was 12.6 µM; in series [6], 1.5 µM; in [8], 3.8 µM. The IC50 in [10] came to 2.6 µM; in [13], 2.2 µM. Moreover, the “growth inhibition (GI)” value in the series with HT-29, in the series on HCT-116, with PANC-1, in the series with 518A2 [9], in the series with MCF7/Topo and with KB-V1/Vbl was “Dose-dependent effect” each time. For the same compound, on P-gp (ABCB1), the selectivity ratio was in the range of 4 to 5. For the same compound, the result in series [11] and in [12] was Active.

Regarding `COc1cc(/C=C/C(=O)c2ccc3ccccc3c2)cc(Br)c1OC`, the IC50 in series [1] is 4.9 µM; in [2], 22.8 µM; in series [3] it was 11.2 µM; in series [5], > 500 µM; in series [6], 9.3 µM; in series [8], 20.2 µM. Also, the IC50 in series [10] is 2.3 µM; in series [13], 10.5 µM. Also, the “growth inhibition (GI)” value with HT-29, in the series on HCT-116, with PANC-1, in the series with 518A2 [9], with MCF7/Topo and in the series on KB-V1/Vbl was “Dose-dependent effect” in each case. In addition, the outcome in [11] and in series [12] was Active.

As a reminder, the IC50 is the midpoint of a concentration-inhibition curve.
